The values that follow come from ChEMBL document CHEMBL1649391, “A systematic protocol for the characterization of Hsp90 modulators” (Bioorg Med Chem, 2011).

Activity calls are given as the source filed them. The rule behind the calls is not given here.

Experiment [1] relates to LNCaP. Briefly: Antiproliferative activity against human LNCAP cells. Type of experiment: functional, cell-based.
For experiment [2], the target named is Heat shock protein HSP 90-beta (Homo sapiens) (UniProt P08238). Briefly: Inhibition of HSP90 binding to Cdc37 in human SKBR-3 cells by Western blotting. Type of experiment: cell-based. The essentials:
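SKBr-3 cells were treated for 24 h at 0–10 μM. Cells were lysed in NP-40/molybdate Tris buffer pH 7.4 for 2 h at 4 °C, then centrifuged. Lysate protein (500 μg) was immunoprecipitated with anti-Hsp90 for 2 h, then with protein G agarose overnight at 4 °C. Washed precipitates were immunoblotted for Hsp90 and Cdc37.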

The target is the same in experiment [3]. Briefly: Displacement of geldanamycin bound sepharose from HSP90 after 5 mins by affinity chromatography analysis. Summed up:
(§1)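 Lysate with the ATP-regenerating mix was preincubated for 5 min at 37 °C, then loaded onto novobiocin-epoxy-sepharose or onto geldanamycin-derivatized AffiGel beads blocked with BSA. Columns were washed with 20 volumes of buffer containing 0.15 M NaCl. Bound Hsp90 was eluted with a linear 0–5 mM compound gradient in the dark at 4 °C. Eluates were run on 12.5% SDS-PAGE and immunoblotted for Hsp90.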

Experiment [4] has the same target. The experiment is described as follows: Inhibition of HSP90 in human MCF7 cells assessed as degradation of Hsp70 protein up to 50 uM after 48 hrs by Western blotting. Type of experiment: cell-based. Summed up: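 MCF-7 cells were grown in DMEM/F-12 with nonessential amino acids, 2 mM glutamine, penicillin/streptomycin and 10% FBS at 37 °C and 5% CO2. Cells were seeded at 1×10⁶ per dish and left to attach overnight. They were then exposed to varying compound concentrations for 48 h, harvested, and Western blotted for Hsp90 client proteins and Hsp70.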

Experiment [5] concerns the target T1, Heat shock protein HSP 90 (Oryctolagus cuniculus) (UniProt P11500).
T1 sequence (whole entry): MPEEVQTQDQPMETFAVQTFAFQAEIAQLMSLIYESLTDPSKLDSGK
Briefly: Modulation proteolytic fingerprint of HSP90 in rabbit reticulocyte lysates at 20 uM after 5 mins by SDS-PAGE analysis in presence of 125 ug/ml of trypsin. The essentials:
(§2)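 TnT rabbit reticulocyte lysate (50% v/v) with an ATP-regenerating system (10 mM creatine phosphate, 20 units/mL creatine phosphokinase) and 75 mM KCl. Drug or vehicle was added for 5 min at 37 °C, then the mix was chilled. TPCK-trypsin (0, 50 or 125 μg/ml) was added on ice for 6 min. Reactions were stopped by boiling in SDS sample buffer, then run on SDS-PAGE and Western blotted with antibodies to the Hsp90 N-terminus and C-terminus.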

Experiment [6] has as its target T1, Heat shock protein HSP 90 (Oryctolagus cuniculus). Briefly: Modulation proteolytic fingerprint of HSP90 in rabbit reticulocyte lysates at 10 uM after 5 mins by SDS-PAGE analysis in presence of 125 ug/ml of trypsin. The essentials:
as §2

Experiment [7] has as its target Heat shock protein HSP 90-alpha (Homo sapiens) (UniProt P07900). Briefly: Inhibition of human HSP90alpha expressed in yeast PP30 cells co-expressing HSF-lacZ reporter assessed as inhibition of heat stress-induced response at 100 uM after 3 hrs. Type of experiment: cell-based. The essentials: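 Yeast PP30 carrying human Hsp90α as its sole Hsp90 was transformed with a 3×HSE-lacZ reporter and grown at 30 °C in uracil-dropout 2% glucose medium to 2–3×10⁶ cells/ml. Cells were treated with compound, then heat-shocked for 1 h at 39 °C. In lysates, β-galactosidase was read with ONPG in buffer Z pH 7.0 at 30 °C, stopped with Na2CO3, read at OD420 and normalized to protein.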

The target in experiment [8] is Heat shock protein HSP 90-beta (Homo sapiens) (UniProt P08238). Briefly: Displacement of novobiocin bound sepharose from HSP90 after 5 mins by affinity chromatography analysis. The essentials:
as §1

A short description of experiment [9]: Ratio of compound IC50 to KU135 IC50 for human LNCaP-LN3 cells. Type of experiment: functional.
The subject of experiment [10] is LNCaP. The experiment is described as follows: Ratio of compound IC50 to KU135 IC50 for human LNCAP cells. Type of experiment: functional.

Sequence of Heat shock protein HSP 90-beta (Homo sapiens) (P08238 whole entry): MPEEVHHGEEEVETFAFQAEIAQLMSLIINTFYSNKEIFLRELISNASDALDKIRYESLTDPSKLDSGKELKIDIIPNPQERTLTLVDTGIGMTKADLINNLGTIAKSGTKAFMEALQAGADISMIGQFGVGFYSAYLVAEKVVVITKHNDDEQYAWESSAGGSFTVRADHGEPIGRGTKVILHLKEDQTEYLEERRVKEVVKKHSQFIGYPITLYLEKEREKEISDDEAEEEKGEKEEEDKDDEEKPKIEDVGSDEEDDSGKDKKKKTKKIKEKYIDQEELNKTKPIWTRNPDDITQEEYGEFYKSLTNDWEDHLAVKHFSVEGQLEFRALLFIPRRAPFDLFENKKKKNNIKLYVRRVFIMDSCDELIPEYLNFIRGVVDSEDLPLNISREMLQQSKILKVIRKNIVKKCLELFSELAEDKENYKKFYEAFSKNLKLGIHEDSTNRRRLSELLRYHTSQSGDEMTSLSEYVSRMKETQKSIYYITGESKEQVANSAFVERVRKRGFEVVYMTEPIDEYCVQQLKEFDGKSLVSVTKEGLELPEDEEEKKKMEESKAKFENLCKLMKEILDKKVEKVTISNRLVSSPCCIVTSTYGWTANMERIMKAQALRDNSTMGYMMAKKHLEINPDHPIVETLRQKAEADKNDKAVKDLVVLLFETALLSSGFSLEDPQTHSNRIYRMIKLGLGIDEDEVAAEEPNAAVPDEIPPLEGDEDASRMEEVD

For `CC1=C(O)C(=O)C=C2C1=CC=C1[C@@]2(C)CC[C@@]2(C)[C@@H]3C[C@](C)(C(=O)O)CC[C@]3(C)CC[C@]12C`, the result (with LNCaP [1]; in experiment [4]) was inactive. The Activity result in experiment [2] is “Dose-dependent effect”. For the same compound, the result in [3] and in experiment [5] was Active.

As for `CC(=O)O[C@@H]1C[C@H]2C(C)(C)C(=O)C=C[C@]2(C)[C@H]2CC[C@@]3(C)[C@H](c4ccoc4)OC(=O)[C@H]4O[C@]43[C@@]21C`, the outcome (in the experiment with LNCaP [1]; in experiment [4]) was inactive. The Activity result in experiment [2] is “Dose-dependent effect”. Further, the outcome in experiment [3] and in [5] was Active.

Turning to `CO[C@@H]1[C@@H](OC(=O)c2ccc(C)[nH]2)[C@@H](O)[C@@H](Oc2ccc3c(O)c(NC(=O)c4c[nH]c(C(=O)Nc5c(O)c6ccc(O[C@H]7OC(C)(C)[C@H](OC)[C@@H](OC(=O)c8ccc(C)[nH]8)[C@H]7O)c(C)c6oc5=O)c4C)c(=O)oc3c2C)OC1(C)C`, the outcome (with LNCaP [1]; in [4]) was inactive. Also, the outcome in experiment [6] was Active.

`CO[C@@H]1[C@@H](O)[C@@H](O)[C@H](Oc2ccc3cc(NC(C)=O)c(=O)oc3c2)OC1(C)C`: the result in experiment [4] was inactive. The outcome in experiment [6] was Active.

As for `CO[C@@H]1[C@@H](OC(N)=O)[C@@H](O)[C@H](Oc2ccc3c(O)c(NC(=O)c4ccc(O)c(CC=C(C)C)c4)c(=O)oc3c2C)OC1(C)C` [NOVOBIOCIN], the IC50 with LNCaP [1] was determined as 420 nM. Also, the result in [7] and in experiment [6] was Active. For the same compound, the outcome in experiment [4] and in experiment [8] was inactive.

Turning to `COc1cccc(-c2cc(C(=O)Nc3cc4ccc(O[C@@H]5OC(C)(C)[C@H](OC)[C@@H](O)[C@H]5O)c(OC)c4oc3=O)ccc2OC)c1`, the result (with LNCaP [1]; in [4]) was inactive. Moreover, the result in experiment [6] was Active.

Regarding `COc1cccc(-c2cc(C(=O)Nc3cc4cc(OC)c(OC(C)=O)c(C)c4oc3=O)ccc2OC)c1`, the result in [7] and in experiment [6] was Active. The result in [4] was inactive. Moreover, the “Ratio IC50” value (in experiment [9]; in the experiment with LNCaP [10]) was 1000 throughout.

In the case of `O=C(O)CCc1nn(Cc2ccc(Cl)cc2Cl)c2cc(C(F)(F)F)ccc12`, the outcome (in the experiment on LNCaP [1]; in [4]) was inactive. In addition, the Activity entry in experiment [2] is “Dose-dependent effect”. Besides, the result in [3] and in [5] was Active.

Regarding `CO[C@@H]1[C@@H](O)[C@@H](O)[C@H](Oc2ccc3cc(NC(C)=O)c(=O)oc3c2C)OC1(C)C`, the outcome in experiment [4] was inactive. Moreover, the result in experiment [6] was Active.

For the compound `CO[C@@H]1[C@@H](O)[C@@H](O)[C@H](Oc2ccc3cc(NC(=O)CCCCCCC(=O)Nc4cc5ccc(O[C@H]6OC(C)(C)[C@@H](OC)[C@H](O)[C@@H]6O)cc5oc4=O)c(=O)oc3c2C)OC1(C)C`, the result in [4] was inactive. In experiment [6], the result was Active.
